Experimental data gathered from unrelated publications.
Protocols differ between the studies behind these lines.

Compound | cell line | observed | method | time | IC50
COc1ccc(-c2nc(C(=O)Nc3nnc(-c4cc5ccccc5[nH]4)s3)cc3c2[nH]c2ccccc23)cc1 | BEAS-2B | cell growth or viability | MTT | 72 h | 71.2 µM
CC(C)C(=O)SCCCCCCC(=O)Nc1nc(-c2ccccc2)cs1 | HN-6 | cell growth or viability |  | 72 h | 5.9 µM
CC1(C)CC[C@]2(C(=O)O)CC[C@]3(C)C(=CC[C@@H]4[C@@]5(C)CC[C@H](O)C(C)(C)[C@@H]5CC[C@]43C)[C@@H]2C1 | SGC-7901 | cell growth or viability | MTT | 48 h | 52.7 µM
Cc1ccc(C(=O)Nc2ccc(Oc3cc4cnn(C)c4cc3-c3cn[nH]c3)c(F)c2)c(=O)n1-c1ccc(F)cc1 | KATO III | cell growth or viability | ATP luminescence |  | 0.354 µM
COC(=O)CN=c1scc(-c2ccccc2)n1-c1ccccc1[N+](=O)[O-] | Panc 02.03 | cell growth or viability | MTT | 72 h | > 100 µM
Nc1c2c(nc3ccccc13)CCCC2O (centres unmarked) | HN-6 | cell growth or viability |  | 72 h | > 20 µM
O=C(NCCc1c[nH]c2ccccc12)C(=O)c1c[nH]c2ccc(F)cc12 | C4-2 | cell growth or viability | MTT |  | > 100 µM
O=C1c2cccc(O)c2C(=O)c2c(O)cc(CO)cc21 | HK-2 | cell growth or viability | MTT | 24 h | > 500 µM
CCN1CCN(c2ccc(Nc3cc(N(C)C(=O)Nc4c(Cl)c(OC)cc(OC)c4Cl)ncn3)cc2)CC1 | KATO III | cell growth or viability | ATP luminescence | 96 h | 0.00222 µM
CC(C)(C)C1=CC(=NNc2ccc(C#N)cc2)C=C(C(C)(C)C)C1=O | human Fibroblast | cell growth or viability | resazurin | 24 h | > 100 µM
O=C1NCCc2[nH]c(-c3ccncc3)cc21 | LOX IMVI | cell growth or viability |  |  | 3.58 µM
COC(C)(C)CCC[C@](C)(O)[C@H]1CC[C@]2(C)[C@@H]1[C@H](O)C[C@@H]1[C@@]3(C)CC[C@H](O)C(C)(C)[C@@H]3CC[C@]12C | BEAS-2B | cell growth or viability | MTT | 72 h | 24.6 µM
CCCCC/C=C\C/C=C\C/C=C\C/C=C\CCCC(=O)C(F)(F)F | MEL-JUSO | cell growth or viability | MTS | 72 h | 22.8 µM
Nc1ncnc2c1ncn2[C@@H]1O[C@H](CO)[C@@H](O)[C@@H]1O | HN-6 | cell growth or viability |  | 72 h | > 20 µM
Nc1ccc(Cl)c[n+]1[Pt-2]([Cl])([Cl])[n+]1cc(Cl)ccc1N | BEAS-2B | cell growth or viability | MTT | 24 h | 10.3 µM
Cc1cc(O)c2c(c1)C(=O)c1cccc(O)c1C2=O | HK-2 | cell growth or viability | MTT | 24 h | > 500 µM
COc1cc(Nc2nccc(-c3cnn4nc(OC)ccc34)n2)cc(C(F)(F)F)c1 | A2058 | cell growth or viability | ATP luminescence |  | 0.19 µM
CC1(C)[C@@H](O)CC[C@]2(C)[C@H]3C(=O)C=C4[C@@H]5C[C@@](C)(C(=O)O)CC[C@]5(C)CC[C@@]4(C)[C@]3(C)CC[C@@H]12 | SGC-7901 | cell growth or viability | MTT | 48 h | 10.2 µM
CN(C)CC[C@@H](c1ccc(Cl)cc1)c1ccccn1 | HN-6 | cell growth or viability |  | 72 h | > 20 µM

Compound | cell line | observed | method | time | IC50
O=C(c1cc(Cc2n[nH]c(=O)c3ccccc23)ccc1F)N1CCN(C(=O)C2CC2)CC1 | KATO III | colony formation |  |  | 2.43 µM
COc1ccc(Oc2ccccc2NC(=O)CNC(=O)c2cccc3ccccc23)cc1 | SK-N-DZ | cell growth or viability |  |  | 0.271 µM
CS(=O)(=Nc1ccc(Br)cc1)c1c[nH]c2ccccc12 (centres unmarked) | C4-2 | cell growth or viability | MTT | 48 h | > 40 µM
CCCCc1ccc2[nH]c(NC(=O)OC)nc2c1 | HN-6 | cell growth or viability |  | 72 h | 0.126 µM
C=C(C)C(=O)Nc1ccc(-c2c(-c3ccc(Oc4nccc(C)n4)c(F)c3)c3c(N)ncnc3n2C)cc1 | KATO III | cell growth or viability | ATP luminescence | 96 h | 0.00129 µM
COc1nc(OCc2cccc(-c3ccccc3)c2C)ccc1CNCCNC(C)=O | HK-2 | cell growth or viability | MTT |  | 1.9 µM
NCCc1ccc(O)c(O)c1 | HN-6 | cell growth or viability |  | 72 h | > 20 µM
N=C(N)c1ccc(N=Nc2c(O)ccc3cc(O)ccc23)cc1 | MDA-MB-468 | cell growth or viability | MTT |  | 20 µM
CC(C)(C)C1=CC(=NNC(=O)c2cccnc2)C=C(C(C)(C)C)C1=O | human Fibroblast | cell growth or viability | resazurin | 24 h | > 100 µM
COC(=O)CN=c1scc(-c2ccccc2)n1-c1ccccc1 | Panc 02.03 | cell growth or viability | MTT | 72 h | 81.5 µM
CC(C)C[C@H](NC(=O)[C@H](Cc1ccccc1)NC(=O)c1cnccn1)B(O)O | RERF-LC-Ad2 | cell growth or viability | ATP luminescence |  | 0.022 µM
CCN(CC)CCCCNc1ncc2cc(-c3cc(OC)cc(OC)c3)c(NC(=O)NC(C)(C)C)nc2n1 | RT-112 | cell growth or viability | MTT | 5 days | 0.015 µM
COc1cc([C@@H]2c3cc4c(cc3[C@@H](O[C@@H]3O[C@@H]5CO[C@@H](C)O[C@H]5[C@H](O)[C@H]3O)[C@H]3COC(=O)[C@H]23)OCO4)cc(OC)c1O | BEAS-2B | cell growth or viability |  |  | 11.2 µM
CCN1C(=O)N(c2c(F)c(OC)cc(OC)c2F)Cc2cnc3[nH]c(CN4CCOCC4)cc3c21 | RT-112 | cell growth or viability | ATP luminescence | 96 h | 0.00522 µM
COc1ccc(CCN(C)CCc2ccc(OC)c(OC)c2)cc1OC | HN-6 | cell growth or viability |  | 72 h | > 20 µM
COc1c(O)cc2c(c1O)C(=O)c1c(cc(C)c(O)c1OC)C2=O | HK-2 | cell growth or viability | MTT | 24 h | > 500 µM
Cn1cc(C(=O)C(=O)NCCc2c[nH]c3ccccc23)c2ccccc21 | C4-2 | cell growth or viability | MTT |  | > 100 µM
COc1ccc2c(c1OC)C(=O)O[C@@H]2[C@H]1c2c(cc3c(c2OC)OCO3)CCN1C | HN-6 | cell growth or viability |  | 72 h | 16.3 µM
O=C(CNC(=O)c1cccc2ccccc12)Nc1ccccc1Oc1ccccc1 | SK-N-DZ | cell growth or viability |  |  | 0.237 µM
